Broadly, the inhibition is the percentage by which the read-out fell short of the control.

The source made the active and inactive calls. The calls are words filed in the database; no cut-off is given here. Where only a bound is given, the exact number is not on record here.

Holding throughout (assay type): functional
The subject of assay [1] is MDA-MB-231. In words: Ex vivo antitumor activity against human MDA-MB-231 cells co-cultured with neonatal Swiss mouse bone in BGJb medium assessed as inhibition of tumor growth at 5 uM administered simultaneously with cancer cells measured on day 5 post treatment by Gaussia luciferase reporter gene assay relative to control. In outline:
(§1)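 Calvariae from […] Swiss mouse pups were punched into 4 or 5 mm disks. Each was seeded with 1 x 10^4 tumor cells (lentiviral secreted Gaussia luciferase/GFP-blasticidin, FACS-sorted GFP+) in BGJb plus 10% fetal calf serum at 37°C, 5% CO2. After 24 h bones moved to fresh wells; medium changed every 2 days. Conditioned-medium luciferase read as RLU. Biological triplicate, mean ± SD, Welch's t-test.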
On the technique in general: A reporter such as luciferase makes a cellular process visible.

Assay [2] concerns MDA-MB-231. The assay can be described thus: Ex vivo antitumor activity against human MDA-MB-231 cells co-cultured with neonatal Swiss mouse bone in BGJb medium assessed as inhibition of tumor growth at 5 uM administered on day 2 post cancer cells addition measured on day 7 post treatment by Gaussia luciferase reporter gene assay relative to control. The gist of the method: as §1

Assay [3] concerns MDA-MB-231. The assay can be described thus: Ex vivo antitumor activity against human MDA-MB-231 cells co-cultured with neonatal Swiss mouse bone in BGJb medium assessed as inhibition of tumor growth at 5 uM administered on day 2 post cancer cells addition measured on day 5 post treatment by Gaussia luciferase reporter gene assay relative to control. The gist of the method: as §1

The test system of assay [4] is MDA-MB-231. The assay can be described thus: Ex vivo antitumor activity against human MDA-MB-231 cells co-cultured with neonatal Swiss mouse bone in BGJb medium assessed as inhibition of tumor growth at 5 uM administered simultaneously with cancer cells measured on day 7 post treatment by Gaussia luciferase reporter gene assay relative to control. The gist of the method:
as §1

Assay [5] relates to MDA-MB-231. In words: Antiinvasive activity in human MDA-MB-231 cells assessed as inhibition of cell invasion at 5 uM by boyden chamber method relative to control.

As for `Cc1ccc(N2C(=O)C3NN=C(c4ccc(Cl)cc4)C3C2c2cccc(C(F)(F)F)c2)cc1Br` (stereo not drawn), the TGI entry with MDA-MB-231 [1], in the assay with MDA-MB-231 [2], in the assay with MDA-MB-231 [3] and in the assay on MDA-MB-231 [4] was “Active” in each case. For the same molecule, in the assay with MDA-MB-231 [5], the inhibition at 5 µM was greater than 70%.

Take `O=C1C2C(C(c3ccc(Cl)cc3)=NN2C2CCCCC2)C(c2cccc(F)c2)N1CCc1c[nH]c2ccccc12` (stereo not drawn): the TGI result with MDA-MB-231 [1], in the assay on MDA-MB-231 [2], in the assay on MDA-MB-231 [3] and in the assay with MDA-MB-231 [4] was “Active” each time. Besides, in the assay with MDA-MB-231 [5], the inhibition entry is “inactive”.

Regarding `CC(C)N1N=C(c2ccc(Cl)cc2)C2C(c3cccc(F)c3)N(CCc3c[nH]c4ccccc34)C(=O)C21` (stereo not drawn), the TGI entry with MDA-MB-231 [1] and in the assay on MDA-MB-231 [3] was “Active” throughout. Further, the TGI in the assay on MDA-MB-231 [2] and with MDA-MB-231 [4] was 40% in each case. For the same molecule, in the assay with MDA-MB-231 [5], the inhibition at 5 µM was greater than 70%.

On to `COc1ccc(N2C(=O)C3NN=C(c4ccc(Cl)cc4)C3C2c2cccc(F)c2)cn1` (stereo not drawn), for which the TGI result in the assay on MDA-MB-231 [1], in the assay with MDA-MB-231 [2], in the assay on MDA-MB-231 [3] and with MDA-MB-231 [4] was “Active” throughout.

On to `Cc1ccc(N2C(=O)C3C(C(c4ccc(Cl)cc4)=NN3C(C)C)C2c2cccc(F)c2)cc1Br` (stereo not drawn), for which the TGI result in the assay with MDA-MB-231 [1], in the assay with MDA-MB-231 [2], in the assay with MDA-MB-231 [3] and in the assay on MDA-MB-231 [4] was “Active” each time.

As to `COc1cccc(C2=NNC3C(=O)N(CCc4c[nH]c5ccccc45)C(c4cccc(F)c4)C23)c1` (stereo not drawn), the TGI result in the assay with MDA-MB-231 [1] and in the assay with MDA-MB-231 [3] was “Active” throughout. Also, the TGI with MDA-MB-231 [2] and with MDA-MB-231 [4] was greater than 50% each time. Also, the inhibition at 5 µM with MDA-MB-231 [5] was found to be 90%.

`O=C1C2NN=C(c3ccc(Cl)cc3)C2C(c2cccc(F)c2)N1Cc1c[nH]c2ccccc12` (stereo not drawn): the TGI entry with MDA-MB-231 [1], in the assay with MDA-MB-231 [2], with MDA-MB-231 [3] and in the assay with MDA-MB-231 [4] was “Active” in each case. Besides, the inhibition at 5 µM in the assay on MDA-MB-231 [5] amounted to 20%.

Turning to `O=C1C2NN=C(c3ccc(Cl)cc3)C2C(c2cccc(F)c2)N1c1cccc(Br)c1` (stereo not drawn), the TGI result in the assay with MDA-MB-231 [1], with MDA-MB-231 [2], in the assay with MDA-MB-231 [3] and in the assay with MDA-MB-231 [4] was “Active” in each case. Moreover, the inhibition at 5 µM in the assay on MDA-MB-231 [5] is greater than 70%.

On to `O=C1C2NN=C(c3ccc(Cl)cc3)C2C(c2cccc(F)c2)N1CCc1cccnc1` (stereo not drawn), for which the TGI result in the assay with MDA-MB-231 [1], with MDA-MB-231 [2], in the assay with MDA-MB-231 [3] and in the assay with MDA-MB-231 [4] was “Active” each time. Further, the inhibition at 5 µM in the assay on MDA-MB-231 [5] came out at 40%.

On to `CCCN1N=C(c2ccc(Cl)cc2)C2C1C(=O)N(c1ccc(C)c(Br)c1)C2c1cccc(F)c1` (stereo not drawn), for which the TGI entry with MDA-MB-231 [1], in the assay on MDA-MB-231 [2], in the assay on MDA-MB-231 [3] and with MDA-MB-231 [4] was “Active” in each case. Moreover, the inhibition at 5 µM in the assay with MDA-MB-231 [5] was greater than 70%.

Turning to `Cc1ccc(N2C(=O)C3C(C(c4ccc(Cl)cc4)=NN3C)C2c2cccc(F)c2)cc1Br` (stereo not drawn), the TGI entry in the assay on MDA-MB-231 [1], with MDA-MB-231 [2], in the assay on MDA-MB-231 [3] and with MDA-MB-231 [4] was “Active” each time. For the same molecule, the inhibition at 5 µM in the assay with MDA-MB-231 [5] is greater than 70%.

`O=C1C2NN=C(c3ccc(Cl)cc3)C2C(c2ccc(C(F)(F)F)cc2)N1CCc1c[nH]c2ccccc12` (stereo not drawn): the TGI result with MDA-MB-231 [1], in the assay on MDA-MB-231 [2], with MDA-MB-231 [3] and with MDA-MB-231 [4] was “Active” in each case. Moreover, the inhibition at 5 µM with MDA-MB-231 [5] came out at 90%.

The values are drawn from ChEMBL document CHEMBL4308891, “Small molecules inhibit ex vivo tumor growth in bone” (Bioorg Med Chem, 2018).
